In ChEMBL document CHEMBL1147795, “cis-2,5-dicyanopyrrolidine inhibitors of dipeptidyl peptidase IV: synthesis and in vitro, in vivo, and X-ray crystallographic characterization” (J Med Chem, 2006):
One block for each molecule: values may come before it.

Legend:
Dipeptidyl peptidase 4 = Dipeptidyl peptidase 4 (Homo sapiens, UniProt P27487); assay: Inhibition of human recombinant DPP4
[1] = biological target: Dipeptidyl peptidase 4 (Mus musculus) (UniProt P28843); assay: Lowering of glucose level in diabetic KK/H1J mouse at 5 mg/kg, po; assay type: functional, organism-based; parameters: dose 5 mg/kg
Outline: (§1)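 Diabetic KK/H1J mice fasted overnight, 10 per group, dosed orally in 0.5% methylcellulose. Glucose given orally at t = 15 min; plasma glucose at t = 45 min.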

Rattus norvegicus [2] = species on record: Rattus norvegicus; assay: Hepatic clearance in Sprague-Dawley rat; assay type: ADME, organism-based, Liver; conditions: in vivo
Outline: (§2)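 Male Sprague-Dawley rats (200-250 g), jugular vein cannulated. IV bolus 1.0 mg/kg in sterile saline; oral gavage 5.0 mg/kg in 0.5% methylcellulose. Blood sampled 0 to 24 h into lithium heparin, plasma frozen at -70 °C, compound quantified by LC/MS/MS after acetonitrile protein precipitation (standard curve 1.0-2000 ng/mL).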

[3] = Half life in Sprague-Dawley rat at 5 mg/kg, po; assay type: ADME, organism-based; parameters: dose 5 mg/kg, route oral; conditions: in vivo; outline: as §2
[4] = biological target: Dipeptidyl peptidase 4 (Mus musculus) (UniProt P28843); assay: Lowering of glucose level in diabetic KK/H1J mouse at 10 mg/kg, po; assay type: functional, organism-based; parameters: dose 10 mg/kg; outline: as §1
[5] = Bioavailability in Sprague-Dawley rat; assay type: ADME, organism-based; conditions: in vivo; outline: as §2
[6] = Volume of distribution in Sprague-Dawley rat; assay type: ADME, organism-based; conditions: in vivo, read-out: Vdss; outline: as §2
[7] = Half life in Sprague-Dawley rat at 1 mg/kg, iv; assay type: ADME, organism-based; parameters: dose 1 mg/kg, route intravenous; conditions: in vivo; outline: as §2
[8] = Solubility in unbuffered water; assay type: physicochemical
Outline: (§3)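 Solubility of the mono-hydrochloride salt measured in PBS pH 6.5 and in unbuffered water; final pH of the water solution 2.0.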

[9] = Solubility in phosphate buffered saline at pH 6.5; assay type: physicochemical; outline: as §3
Rattus norvegicus [10] = species on record: Rattus norvegicus; assay: Cmax in Sprague-Dawley rat; assay type: ADME, organism-based; conditions: in vivo; outline: as §2
[11] = Tmax in Sprague-Dawley rat; assay type: ADME, organism-based; conditions: in vivo; outline: as §2
[12] = Percent of unbound ligand in human plasma; assay type: ADME
[13] = Percent of unbound ligand in cynomolgus monkey plasma; assay type: ADME, cell-free, Macaca fascicularis
Cynomolgus monkey = assay: Hepatic clearance in cynomolgus monkey; assay type: ADME, organism-based, Macaca fascicularis, Liver; conditions: in vivo
Outline: (§4)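 Dog and monkey PK: oral dosing at 1 mg kg^-1 in sterile water, intravenous at 1 mg kg^-1 in sterile saline.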

Rattus norvegicus [14] = species on record: Rattus norvegicus; assay: AUC (0-infinity) in Sprague-Dawley rat; assay type: ADME, organism-based, Plasma; parameters: time infinity; conditions: in vivo; outline: as §2
[15] = Volume of distribution in Beagle dog; assay type: ADME, organism-based, Canis lupus familiaris; conditions: in vivo, read-out: Vdss; outline: as §4
[16] = Percent of unbound ligand in Beagle dog plasma; assay type: ADME, cell-free, Canis lupus familiaris
[17] = Half life in Beagle dog at 1 mg/kg, iv; assay type: ADME, organism-based, Canis lupus familiaris; parameters: dose 1 mg/kg, route intravenous; conditions: in vivo; outline: as §4
[18] = Bioavailability in Beagle dog; assay type: ADME, organism-based, Canis lupus familiaris; conditions: in vivo; outline: as §4
Canis familiaris [19] = species on record: Canis familiaris; assay: Hepatic clearance in Beagle dog; assay type: ADME, organism-based, Canis lupus familiaris, Liver; conditions: in vivo; outline: as §4
Rattus norvegicus [20] = assay: Increase in thiocyanate ion in rat plasma at 15 mg/kg, po after 24 hrs; assay type: ADME, organism-based; parameters: dose 15 mg/kg, route oral; conditions: in vivo
Outline: (§5)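 Stored plasma from earlier oral dosing (rat 15 mg kg^-1, dog and monkey 3 mg kg^-1) analysed for thiocyanate through 24 h, compared with the t = 0 sample.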

[21] = Tmax in Beagle dog; assay type: ADME, organism-based, Canis lupus familiaris; conditions: in vivo; outline: as §4
[22] = Volume of distribution in cynomolgus monkey; assay type: ADME, organism-based, Macaca fascicularis; conditions: in vivo, read-out: Vdss; outline: as §4
Rhesus monkey = assay: Increase in thiocyanate ion in monkey plasma at 3 mg/kg, po after 24 hrs; assay type: ADME, organism-based; parameters: dose 3 mg/kg, route oral; conditions: in vivo; outline: as §5
[23] = Tmax in cynomolgus monkey; assay type: ADME, organism-based, Macaca fascicularis; conditions: in vivo; outline: as §4
[24] = Half life in cynomolgus monkey at 1 mg/kg, iv; assay type: ADME, organism-based, Macaca fascicularis; parameters: dose 1 mg/kg, route intravenous; conditions: in vivo; outline: as §4
[25] = Half life in cynomolgus monkey at 1 mg/kg, po; assay type: ADME, organism-based, Macaca fascicularis; parameters: dose 1 mg/kg, route oral; conditions: in vivo; outline: as §4
Canis familiaris [26] = assay: Increase in thiocyanate ion in dog plasma at 3 mg/kg, po after 24 hrs; assay type: ADME, organism-based, Canis lupus familiaris; parameters: dose 3 mg/kg, route oral; conditions: in vivo; outline: as §5
[27] = Half life in Beagle dog at 1 mg/kg, po; assay type: ADME, organism-based, Canis lupus familiaris; parameters: dose 1 mg/kg, route oral; conditions: in vivo; outline: as §4
[28] = Bioavailability in cynomolgus monkey; assay type: ADME, organism-based, Macaca fascicularis; conditions: in vivo; outline: as §4
[29] = Percent of unbound ligand in Sprague-Dawley rat plasma; assay type: ADME, cell-free

Chain of Dipeptidyl peptidase 4 (Mus musculus) (P28843 whole entry, looked up): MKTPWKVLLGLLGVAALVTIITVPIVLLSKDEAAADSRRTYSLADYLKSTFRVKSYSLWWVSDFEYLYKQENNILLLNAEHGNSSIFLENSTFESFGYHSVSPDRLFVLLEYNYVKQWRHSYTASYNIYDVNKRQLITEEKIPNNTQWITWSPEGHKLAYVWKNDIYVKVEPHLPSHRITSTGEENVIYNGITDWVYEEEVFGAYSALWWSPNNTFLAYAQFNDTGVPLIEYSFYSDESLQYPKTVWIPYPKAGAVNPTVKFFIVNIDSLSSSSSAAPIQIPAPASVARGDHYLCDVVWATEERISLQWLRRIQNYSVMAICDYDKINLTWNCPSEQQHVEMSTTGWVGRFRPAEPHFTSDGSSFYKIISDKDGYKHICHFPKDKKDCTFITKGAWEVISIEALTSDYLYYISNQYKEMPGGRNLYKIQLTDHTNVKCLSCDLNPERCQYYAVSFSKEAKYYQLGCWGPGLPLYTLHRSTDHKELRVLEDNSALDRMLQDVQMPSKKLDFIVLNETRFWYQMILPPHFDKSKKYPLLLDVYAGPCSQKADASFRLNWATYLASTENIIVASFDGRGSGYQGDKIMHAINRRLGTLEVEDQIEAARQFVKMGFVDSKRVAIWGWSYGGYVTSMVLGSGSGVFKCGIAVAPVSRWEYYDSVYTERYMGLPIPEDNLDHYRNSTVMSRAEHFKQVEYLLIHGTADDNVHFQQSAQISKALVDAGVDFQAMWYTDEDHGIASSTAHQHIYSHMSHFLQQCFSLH
Chain of Dipeptidyl peptidase 4 (P27487 whole entry): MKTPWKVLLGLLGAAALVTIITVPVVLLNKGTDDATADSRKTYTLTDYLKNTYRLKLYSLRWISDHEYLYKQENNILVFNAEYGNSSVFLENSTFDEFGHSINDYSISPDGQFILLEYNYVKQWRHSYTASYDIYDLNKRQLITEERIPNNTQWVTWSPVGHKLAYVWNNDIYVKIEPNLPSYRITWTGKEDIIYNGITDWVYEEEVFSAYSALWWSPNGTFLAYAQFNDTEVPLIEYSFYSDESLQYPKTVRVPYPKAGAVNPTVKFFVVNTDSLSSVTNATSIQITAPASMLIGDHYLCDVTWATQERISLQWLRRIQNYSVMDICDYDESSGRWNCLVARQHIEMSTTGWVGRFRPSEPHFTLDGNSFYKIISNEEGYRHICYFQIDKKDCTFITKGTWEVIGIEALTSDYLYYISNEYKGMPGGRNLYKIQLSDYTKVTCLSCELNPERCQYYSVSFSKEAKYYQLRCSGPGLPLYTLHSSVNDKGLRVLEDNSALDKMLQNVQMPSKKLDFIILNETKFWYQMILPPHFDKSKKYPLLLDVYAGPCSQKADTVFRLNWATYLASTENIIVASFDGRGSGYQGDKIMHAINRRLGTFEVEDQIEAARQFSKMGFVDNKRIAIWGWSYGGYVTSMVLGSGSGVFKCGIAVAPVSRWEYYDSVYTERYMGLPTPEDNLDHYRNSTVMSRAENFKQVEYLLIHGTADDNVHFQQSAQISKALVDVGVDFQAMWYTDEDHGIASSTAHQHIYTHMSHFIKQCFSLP

Compound: N#C[C@@H]1CC[C@H](C#N)N1C(=O)CNC12CC3CC(CC1C3)C2
IC50 (Dipeptidyl peptidase 4): 72 nM
Activity [1]: 62%

Compound: CCC1(NCC(=O)N2[C@H](C#N)CC[C@@H]2C#N)CCCCC1
IC50 (Dipeptidyl peptidase 4): > 3000 nM

Compound: COCC1(NCC(=O)N2[C@H](C#N)CC[C@@H]2C#N)CCCC1
CL (Rattus norvegicus [2]): 98 mL/min/kg
IC50 (Dipeptidyl peptidase 4): 84 nM
half-life [3]: 38.4 min
Activity [4]: 74%
bioavailability [5]: 48%
Vd [6]: 1.6 L/kg
half-life [7]: 12 min

Compound: CCC(C)(CC)NCC(=O)N1[C@H](C#N)CC[C@@H]1C#N
IC50 (Dipeptidyl peptidase 4): > 3000 nM

Compound: CCCCOCC1(NCC(=O)N2[C@H](C#N)CC[C@@H]2C#N)CCCC1
IC50 (Dipeptidyl peptidase 4): 91 nM
Activity [4]: 16%

Compound: C#CC1(NCC(=O)N2[C@H](C#N)CC[C@@H]2C#N)CCCCC1
IC50 (Dipeptidyl peptidase 4): > 3000 nM

Compound: CC(C)C(C)(C)NCC(=O)N1[C@H](C#N)CC[C@@H]1C#N
IC50 (Dipeptidyl peptidase 4): > 3000 nM

Results, then the molecule that gave them:

IC50 (Dipeptidyl peptidase 4): > 30000 nM
Compound: N#C[C@@H]1CC[C@H](c2ccccc2)N1C(=O)CNC1(CO)CCCC1

IC50 (Dipeptidyl peptidase 4): > 3000 nM
Compound: N#C[C@@H]1CC[C@H](C#N)N1C(=O)CNC12CC3(F)CC(F)(CC(F)(C3)C1)C2

solubility [8]: 200 mg/mL
solubility [9]: > 76 mg/mL
Compound: Cl.N#C[C@@H]1CC[C@H](C#N)N1C(=O)CNC1(CO)CCCC1

IC50 (Dipeptidyl peptidase 4): 64 nM
Activity [4]: 79%
Compound: CCOCC1(NCC(=O)N2[C@H](C#N)CC[C@@H]2C#N)CCCC1

Cmax (Rattus norvegicus [10]): Dose-dependent effect
CL (Rattus norvegicus [2]): 70 mL/min/kg
Tmax [11]: ≤ 60 min
fraction unbound [12]: 0.77
half-life [3]: 162 min
fraction unbound [13]: 0.84
CL (Cynomolgus monkey): 42 mL/min/kg
AUC (Rattus norvegicus [14]): Dose-dependent effect
Vd [15]: 1.3 L/kg
bioavailability [5]: 77%
fraction unbound [16]: 1
half-life [17]: 48 min
bioavailability [18]: 93%
CL (Canis familiaris [19]): 22 mL/min/kg
Vd [6]: 1.4 L/kg
Activity (Rattus norvegicus [20]): Not Active
Tmax [21]: ≤ 60 min
Vd [22]: 1.7 L/kg
Activity (Rhesus monkey): Not Active
half-life [7]: 18 min
Tmax [23]: ≤ 60 min
half-life [24]: 36 min
half-life [25]: 144 min
Activity (Canis familiaris [26]): Not Active
half-life [27]: 318 min
bioavailability [28]: 42%
fraction unbound [29]: 1
Compound: N#C[C@@H]1CC[C@H](C#N)N1C(=O)CNC1(CO)CCCC1

IC50 (Dipeptidyl peptidase 4): > 3000 nM
Compound: CC1(NCC(=O)N2[C@H](C#N)CC[C@@H]2C#N)CCSC1 (stereo partly specified)

Activity [4]: 57%
Compound: N[C@H](C(=O)N1CC(F)(F)C(F)(F)C1)C1CCCCC1

IC50 (Dipeptidyl peptidase 4): > 3000 nM
Compound: COC(=O)C1(NCC(=O)N2[C@H](C#N)CC[C@@H]2C#N)CCCC1
